# PLCb3 inh = PLC-beta3 (human) inhibition, primary screen; AID 720704; Purified PLC-beta3, fluorogenic substrate, fluorescence; actives 0.18% (n = 370,000); inhibition, % at 12.2 µM; Q01970; in the data active = inhibition above about 11%;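 also: 0% = median of compound wells on plate and 100% = full blocker control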
# ADAM17 inh = ADAM17 inhibition, QFRET primary screen. P78536. recombinant ADAM17, EDANS/DABCYL FRET peptide cleavage. inhibition, % at 6.95 µM. actives 0.83% (n = 370,000). AID 720648;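 active = inhibition above the mean of compounds lying between control limits plus 3 SD, set per campaign, cut at about 8.5% in these data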;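 also: 0% = DMSO-only wells as the low control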
# ADAM10 inh = inhibits human ADAM10. O14672. recombinant ADAM10, EDANS/DABCYL FRET peptide cleavage, 3 h. inhibition, % at 7 µM. actives 0.62% (n = 370,000);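 active = inhibition above a per-campaign cutoff equal to the mean of compounds falling between control-based bounds plus 3 SD, cut at about 20% in these data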;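 also: 0% = DMSO wells while the 100% control is not disclosed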
# PLCg1 inh = PLC-gamma1 (human) inhibition, primary screen. P19174. purified PLC-gamma1, fluorogenic substrate, fluorescence. inhibition, % at 12.2 µM. actives 0.84% (n = 370,000); in the data active = inhibition above about 9.5%
# Tb MetRS inh = Trypanosoma brucei MetRS inhibition. purified T. brucei MetRS, ATP depletion, Kinase-Glo luminescence. inhibition, % at 11.9 µM. actives 0.4% (n = 360,000). AID 624268;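 active = inhibition above a per-plate cutoff of the control wells' mean inhibition plus 3 SD, cut at about 5.5% in these data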;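 also: 0% = DMSO wells median and 100% = median of wells with control inhibitor compound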
#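 Material – parasite MetRS enzyme · Medium – HEPES-MgCl2-KCl buffer plus DTT, spermine, BSA, pyrophosphatase · Reagent – ATP, methionine and E. coli bulk tRNA substrates · Times – 15 min enzyme-compound preincubation, 2 h reaction, 10 min detection, 25 °C · Measured by – luminescence of leftover ATP · Evaluation – percent inhibition relative to median high and low control wells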
# Active calls of the source: *; i = inactive; · = no result shown. Hits are enriched below; roughly 2.3% of the tested compounds scored in any of these assays.
SMILES,PLCb3 inh,ADAM17 inh,ADAM10 inh,PLCg1 inh,Tb MetRS inh
CC(C)C(=O)N1CCN(c2ccc(NC(=O)c3cccs3)cc2)CC1,4,2,3,6,0
c1ccc2c(c1)Nc1cc3ccccc3cc1S2,-15,-11,-27,-6,0
Cc1cccc(NC(=O)C(Cc2ccccc2)c2nn[nH]n2)c1C (configuration not stated),-3,-3,-4,-1,-2
C=CCN1CCN(C(=O)c2cc3c(s2)CCC(CC)C3)CC1 (configuration not stated),1,4,1,9.7*,0
CCCOc1ccc(Cn2c(=O)oc3ccc(C)cc32)cc1OC,13*,7,9,6,-1
Cc1cccc(Nc2nc(N)c([N+](=O)[O-])c(N3CCCC(C)C3)n2)c1 (configuration not stated),7,9.0*,17,5,0
COCCN=c1scc(-c2cccs2)n1/N=C/c1ccc(O)c(O)c1O,-22,14*,24*,-20,0
COc1ccc(C(=O)C2(C(=O)NCCO)CC(c3ccccn3)=NO2)cc1 (configuration not stated),-1,-2,-1,1,·
O=C(CN(c1cccc(C(F)(F)F)c1)S(=O)(=O)c1ccc(Cl)c([N+](=O)[O-])c1)NCc1ccc(F)cc1,11*,4,20*,8,-1
CC1=C(O)C(=O)C(C2=C(O)C(=O)C(C)=C(O)C2=O)=C(O)C1=O,4,-4,-5,47*,1
Cn1c(=O)n(Cc2ccccc2)c(=O)c2c1nc1n2CCCN1Cc1ccccc1,0,1,-2,11*,-1
COc1ccc(CC(O)COS(N)(=O)=O)cc1 (configuration not stated),3,-4,6,1,0
CC(C)(C)OC(=O)NCCCCCNC(=O)c1[nH]cnc1C(=O)Nc1cc(Br)ccc1F,3,-5,-9,-1,0
CC(C)C[C@H](NC(=O)c1nc[nH]c1C(=O)N[C@@H](CC(C)C)C(=O)OC(C)(C)C)C(=O)OC(C)(C)C,8,9.5*,11,9,0
COc1ccc(NS(=O)(=O)c2cccc(C(=O)NNC(=O)c3ccc(NC(C)=O)cc3)c2)cc1,-5,-1,-2,-2,0
CCN(CC)CC(=O)Nc1ccc(-c2ccc(NC(=O)CN(CC)CC)c(OC)c2)cc1OC,1,-9,-8,1,0
Cc1cccc(C)c1NC(=O)C1(C)CSCC(=O)N1CCc1ccccc1F (configuration not stated),-2,2,-2,2,0
Cc1ccc2c(c1)N(C(=O)CSc1nncn1C)C(C)(C)c1ssc(=S)c1-2,3,8.8*,15,8,-1
NC1=NC[C@@H](CC2CCCCC2)N1CCc1cc(C(F)(F)F)cc(C(F)(F)F)c1,·,·,·,·,-1
COc1cccc(N(C(=O)Cn2nnc(-c3ccc(C)cc3)n2)C(C(=O)NC(C)(C)C)c2c[nH]c3ccccc23)c1 (configuration not stated),4,12*,23*,5,-1
O=C(NC(NC(=S)Nc1ccc(Cl)cc1Cl)C(Cl)(Cl)Cl)c1cccc([N+](=O)[O-])c1 (configuration not stated),0,-1,6,-1,0
O=C(NCC(c1ccco1)N1CCN(c2ccccc2F)CC1)C(=O)NC1CCCCC1 (configuration not stated),2,6,-1,9.5*,-1
Cc1cc(C)c2c(N)c3cccc(C)c3nc2n1,i,-264,i,-367,0
COCC1CCN(C(=O)CCc2nnc(C3(c4ccc(Cl)cc4)CCC3)o2)CC1,2,3,13,12*,-1
C[C@@H]1CN([C@H](C)CO)C(=O)c2cc(Br)cnc2O[C@H]1CN(C)C(=O)c1ccccc1,7,0,0,11*,-1
SMILES,PLCb3 inh,ADAM17 inh,ADAM10 inh,PLCg1 inh,Tb MetRS inh
CC1=NN(c2ccccc2)C(=O)/C1=C/c1ccc(Cl)cc1,3,4,25*,16*,-1
CCOP(=O)(OCC)C(Nc1ccc(F)cc1)c1ccccc1 (configuration not stated),-4,0,1,-1,0
O=C(Nc1ccc2c(c1)CCO2)Nc1nnc([C@H]2C[C@H](O)[C@@H](CO)O2)s1,1,2,7,2,0
COc1ccc(-c2ccc(SCC(=O)NC3CCCCC3)nn2)cc1OC,-9,0,1,-1,-1
CN(Cc1ccccc1)C(=O)c1ccc(NC(=O)C2=CSCCO2)cc1,-9,-6,0,1,0
CCOC(=O)CSC1=C(C#N)C(=O)NC(c2ccc(OC)cc2)S1 (configuration not stated),17*,4,8,14*,-1
C[C@H](CO)N1C[C@H](C)[C@@H](CN(C)C(=O)Nc2ccc3c(c2)OCO3)Oc2c(NC(=O)Nc3ccc(C(F)(F)F)cc3)cccc2C1=O,-15,9.4*,11,-13,0
COC1=C(Br)C(=O)c2nc(C)ccc2C1=O,-1,7,-10,15*,0
CC1(C)C(C=C(Cl)Cl)C1C(=O)Nc1ccc([N+](=O)[O-])cc1 (configuration not stated),3,11*,25*,4,·
CC(C)(CN1CCNCC1)NS(=O)(=O)c1ccc(Cl)cc1,-1,-2,6,16*,0
COc1ccc(-c2cc(-c3cc(C)ccc3O)[nH]n2)cc1,4,5,17,2,0
Cn1cnc(C(=O)NCc2ccc(CNC(=O)OC(C)(C)C)cc2)c1C(=O)NCc1ccc(CNC(=O)OC(C)(C)C)cc1,1,11*,21*,7,0
COc1ccc(-c2nnc(SCC(=O)NN=C/C=C\c3ccco3)n2-c2ccc(OC)cc2)cc1,-9,3,4,-5,·
O=C(C1=C[C@H](c2csc3ccccc23)C[C@H](OCc2ccc(CO)cc2)O1)N1CCN(Cc2ccc3c(c2)OCO3)CC1,1,8,21*,4,0
Cc1ccc(NC(=O)CN(C)Cc2ccc(Cl)cc2)cc1,-3,8.8*,7,1,1
COC(=O)[C@H]1C[C@@]2(N3CCCCC3)c3ccccc3N(S(=O)(=O)c3ccccc3)[C@H]2N1,3,2,7,1,·
COCCN(C(=O)CCC(=O)Nc1cc(C)on1)C(C(=O)NC1CCCC1)c1ccc(C(C)C)cc1 (configuration not stated),-3,0,3,1,1
O=C(C[n+]1cc(-c2ccc(Cl)cc2)n2c1CCC2)N1c2ccccc2Sc2ccccc21,3,3,4,5,0
CCCN(CCC)C(=S)NC(=O)c1ccc(Cl)cc1Cl,8,3,13,13*,0

# Source: PubChem BioAssay (The Scripps Research Institute Molecular Screening Center)
